Assays:
Mus musculus [1] = assay: Anticonvulsant activity in ip dosed albino mouse by MES seizure test; type: functional
In short: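 Mice dosed intraperitoneally and challenged by maximal electroshock (MES). Dose-effect data taken at the time of peak effect, given in hours.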

[2] = Neurotoxicity in ip dosed albino mouse by rotarod test; type: toxicity, organism-based; conditions: in vivo
In short: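 Mice dosed intraperitoneally and tested on the rotorod for neurologic toxicity. Dose-effect data taken at the time of peak effect, given in hours.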

Mus musculus [3] = species on record: Mus musculus; assay: Protective index, ratio of TD50 for albino mouse by rotarod test to ED50 for albino mouse by MES seizure test; type: functional
In short: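 Protective index calculated as TD50/ED50. TD50 is from the mouse rotorod test and ED50 from the MES test, both after intraperitoneal dosing at the time of peak effect.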

Row | SMILES | ED50 (Mus musculus [1]) [mg/kg] | TD50 [2] [mg/kg] | Ratio TD50/ED50 (Mus musculus [3])
1 | CC(=O)N[C@H](COC(C)C)C(=O)NCc1ccccc1 | 23 | 77 | 3.3
2 | CCOC[C@@H](NC(C)=O)C(=O)NCc1ccccc1 | 7.9 | 44 | 5.6
3 | COCCOCCOC[C@@H](NC(C)=O)C(=O)NCc1ccccc1 | > 300 | > 300 | –
4 | CC(=O)N[C@H](COC(C)(C)C)C(=O)NCc1ccccc1 | 30 | 100 | –
5 | CC(=O)N[C@H](COc1ccccc1)C(=O)NCc1ccccc1 | 100 | 30 | –
6 | CCC1(c2ccccc2)C(=O)NC(=O)NC1=O [PHENOBARBITAL] | 22 | – | –
7 | CCCC(CCC)C(=O)[O-].[Na+] [VALPROATE SODIUM] | 270 | – | –

— ChEMBL document CHEMBL1144225, “Synthesis and anticonvulsant activities of N-benzyl (2R)-2-acetamido-3-oxysubstituted propionamide derivatives” (Bioorg Med Chem, 2008)
